For series [1], the system named is Mus musculus. The series is described as follows: The effective dose was measured by using mouse writhing assay after the compound administered subcutaneously. It is filed as functional. Particulars: sc. The procedure, abridged:
(§1)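 Analgesia in the mouse writhing test induced by acetic acid, with compound given subcutaneously. Salts were dissolved in distilled H₂O; free bases were dissolved by dropwise 1 N HCl and then diluted.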

Series [2] relates to Rattus norvegicus. In words: The Effective dose was measured by using rat tail flick assay after the compound administered subcutaneously at a dose of 28 umol/kg; IA means inactive at the given dose. It is filed as functional, organism-based. The procedure, abridged: (§2)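 Agonist activity in the rat heat-stimulus tail-flick test. Drug was given subcutaneously and rats were tested 20 min after dosing. Salts were dissolved in distilled H₂O; free bases were dissolved with dropwise 1 N HCl and then diluted. ED₅₀ or inactivity/lethality recorded at the dose indicated.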

Series [3] concerns Rattus norvegicus. In words: The Effective dose was measured by using rat tail flick assay after the compound administered intraperitoneally at a dose of 50 umol/kg; IA means inactive at the given dose. It is filed as functional, organism-based.
The test system of series [4] is Mus musculus. In words: The Effective dose was measured by using mouse writhing assay after the compound administered subcutaneously at a dose of 50 umol/kg; IA means inactive at the given dose. It is filed as functional, organism-based. The procedure, abridged:
as §1

Series [5] relates to Rattus norvegicus. In words: The effective dose was measured by using rat tail flick assay after the compound administered intraperitoneally. It is filed as functional. The settings on record: ip.
For series [6], the system named is Rattus norvegicus. In words: The Effective dose was measured by using rat tail flick assay after the compound administered intraperitoneally at a dose of 9 umol/kg; IA means inactive at the given dose. It is filed as functional, organism-based.
Series [7] deals with Rattus norvegicus. In words: The Effective dose was measured by using rat tail flick assay after the compound administered intraperitoneally at a dose of 30 umol/kg; IA means inactive at the given dose. It is filed as functional, organism-based.
Series [8] has as its system Rattus norvegicus. The series is described as follows: The Effective dose was measured by using rat tail flick assay after the compound administered intraperitoneally at a dose of 50 uM/Kg; IA means inactive at the given dose. It is filed as functional, organism-based.
Series [9] concerns Mus musculus. In words: The Effective dose was measured by using mouse writhing assay after the compound administered subcutaneously at a dose of 75 umol/kg; IA means inactive at the given dose. It is filed as functional, organism-based. A digest of the protocol:
as §1

Series [10] deals with Rattus norvegicus. The series is described as follows: The Effective dose was measured by using rat tail flick assay after the compound administered subcutaneously; lethal at the given dose. It is filed as organism-based. The settings on record: in vivo, sc. A digest of the protocol:
as §2

The subject of series [11] is Rattus norvegicus. The series is described as follows: The Effective dose was measured by using rat tail flick assay after the compound administered intraperitoneally at a dose of 7.7 umol/kg; IA means inactive at the given dose. It is filed as functional, organism-based.
The subject of series [12] is Rattus norvegicus. In words: The %change in weight from day 0 to day 2 after administering the compound at dose of 80 (mg/kg)/day in rat. It is filed as functional. The procedure, abridged:
(§3)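 Rat physical dependence liability study: drug infused at the stated mg/kg/day for 6 days, with saline-infused controls for 6 days. Body weight was recorded daily and expressed as % change from day 0 on days 1–4. Groups of 4–6 rats; values are means ±.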

Series [13] concerns Rattus norvegicus. The series is described as follows: The %change in weight from day 0 to day 3 after administering the compound at dose of 80 (mg/kg)/day in rat. It is filed as functional. The procedure, abridged:
as §3

The subject of series [14] is Rattus norvegicus. The series is described as follows: The %change in weight from day 0 to day 3 after administering the compound at dose of 40 (mg/kg)/day in rat. It is filed as functional. A digest of the protocol:
as §3

Series [15] concerns Rattus norvegicus. In words: The %change in weight from day 0 to day 4 after administering the compound at dose of 40 (mg/kg)/day in rat. It is filed as functional. The procedure, abridged:
as §3

In series [16] the test system is Rattus norvegicus. The series is described as follows: The %change in weight from day 0 to day 2 after administering the compound at dose of 40 (mg/kg)/day in rat. It is filed as functional. The procedure, abridged:
as §3

Series [17] concerns Rattus norvegicus. The series is described as follows: The %change in weight from day 0 to day1 after administering the compound at dose of 80 (mg/kg)/day in rat. It is filed as functional. The procedure, abridged: as §3
For series [18], the system named is Rattus norvegicus. In words: The %change in weight from day 0 to day1 after administering the compound at dose of 40 (mg/kg)/day in rat. It is filed as functional. The procedure, abridged:
as §3

Series [19] deals with Rattus norvegicus. In words: The %change in weight from day 0 to day 4 after administering the compound at dose of 80 (mg/kg)/day in rat. It is filed as functional. The procedure, abridged:
as §3

Activity calls are given as the source filed them. No cut-off for these calls is given here.

We go through ten compounds from ChEMBL document CHEMBL1121388, “Analgesic narcotic antagonists. 2. 8-Alkymorphinan-6-ones” (J Med Chem, 1980).

In the series with Mus musculus [1], `CCC[C@@H]1CC(=O)CC23CCN(C)C(Cc4ccc(OC)cc42)[C@@H]13` (stereo partly specified) showed an ED50 of 55 µmol/kg. The ED50 result in the series on Rattus norvegicus [2] was “inactive”.

Regarding `CC[C@H]1CC(=O)CC23CCN(CC4CCC4)C(Cc4ccc(OC)cc42)[C@H]13` (stereo partly specified), the ED50 entry in the series with Rattus norvegicus [3] was “inactive”. Moreover, in the series on Mus musculus [1], the ED50 was 14.2 µmol/kg.

Consider `CC[C@H]1CC(=O)CC23CCN(CC4CC4)C(Cc4ccc(O)cc42)[C@H]13` (stereo partly specified), for which the ED50 result in the series on Mus musculus [4] is “inactive”. For the same compound, the ED50 in the series with Rattus norvegicus [5] was 4.7 µmol/kg.

On to `CCC1CCCC23CCN(CC4CCC4)C(Cc4ccc(O)cc42)[C@H]13` (stereo partly specified), for which the ED50 result in the series with Rattus norvegicus [6] is “inactive”. Besides, the ED50 in the series with Mus musculus [1] was > 25 µmol/kg.

For the compound `COc1ccc2c(c1)C13CCN(CC4CCC4)C(C2)[C@H]1CCC(=O)C3` (stereo partly specified), in the series on Mus musculus [1], the ED50 stood at 20.3 µmol/kg. The ED50 result in the series with Rattus norvegicus [7] is “inactive”.

On to `CCC[C@H]1CC(=O)CC23CCN(CC4CCC4)C(Cc4ccc(OC)cc42)[C@H]13` (stereo partly specified), for which, in the series with Rattus norvegicus [8], the ED50 entry is “inactive”. The compound also had an ED50 in the series with Mus musculus [1] of 34 µmol/kg.

With `CC[C@@H]1CC(=O)CC23CCN(CC4CCC4)C(Cc4ccc(OC)cc42)[C@@H]13` (stereo partly specified), the ED50 entry in the series on Mus musculus [9] was “inactive”. For the same compound, the ED50 with Rattus norvegicus [5] was > 25 µmol/kg.

On to `COc1ccc2c(c1)C13CCN(C)C(C2)[C@H]1[C@H](C)CC(=O)C3` (stereo partly specified), for which the results for the ED50 with Mus musculus [1] and in the series on Rattus norvegicus [10] were 2.65 µmol/kg and 9 µM/kg, respectively.

`CCC1CCCC23CCN(CC4CCC4)C(Cc4ccc(OC)cc42)[C@H]13` (stereo partly specified): the ED50 result in the series on Rattus norvegicus [11] is “inactive”. The ED50 in the series with Mus musculus [1] is > 25 µmol/kg.

For the compound `C[C@H]1CC(=O)CC23CCN(CC4CCC4)C(Cc4ccc(O)cc42)[C@H]13.O=C(O)C(O)C(O)C(=O)O` (stereo partly specified), the Change in the series with Rattus norvegicus [12] came out at 3.1%; with Rattus norvegicus [13], 5.3%; with Rattus norvegicus [14], 6.1%; with Rattus norvegicus [15], 9.6%; in the series on Rattus norvegicus [16], 2%; with Rattus norvegicus [17], 1.7%. For the same compound, the Change with Rattus norvegicus [18] turned out to be 1.2%; with Rattus norvegicus [19], 9.5%.
